≈ marks a conversion by molar mass, not a printed value.

In one data set the test system is TIG-1-20. The experiment in a line: Cytotoxicity of compound towards TIG-1-20 hybrobrast cells, expressed as survival ratio of cells. The class given is functional, Homo sapiens.
Data set [1] in a line: Solubility in water at room temperature. The class given is physicochemical. The following applies: read-out: S. A digest of the protocol:
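Excess boron compound was dissolved, and the undissolved material was removed by membrane filtration. Boron concentration of the saturated solution was measured by ICP-AES. Three replicates, mean ± SE.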

Another data set concerns B16. Put plainly: Cytotoxicity of compound towards B-16 melanoma cells, expressed as survival ratio of cells. The class given is functional, Mus musculus.

Turning to `NC(Cc1ccc(B(O)O)cc1)C(=O)NC(CO)CO` (configuration not stated), the results for the Survival ratio in the data set with TIG-1-20 and with B16 were 71% and 60%, respectively. For the same molecule, in data set [1], the solubility was found to be 660 mM (≈ 186 mg/mL).
For `NC(Cc1ccc(B(O)O)cc1)C(=O)NCCO` (configuration not stated) the same measures were 66%, 60% and 600 mM (≈ 151 mg/mL).
For `NC(Cc1ccc(B(O)O)cc1)C(=O)O` (configuration not stated) the same measures were 20%, 20% and 7.7 mM (≈ 1.61 mg/mL).
The like results for `NC(Cc1ccc(B(O)O)cc1)C(=O)NC(COC(CO)CO)COC(CO)CO` (configuration not stated) were, in that order, 73%, 62% and 1200 mM (≈ 516 mg/mL).

These data come from ChEMBL document CHEMBL1128357, “Synthesis and biological properties of water-soluble p-boronophenylalanine derivatives. Relationship between water solubility, cytotoxicity, and cellular uptake” (J Med Chem, 1995).
